System: HEK-293T
Assay: Multiplex assay against HEK293T
Format: toxicity, cell-based
Settings: human
Method in brief: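 Cells stained live at seeding with Hoechst33342, BioTracker Green Microtubule Cytoskeleton Dye, MitoTracker Red and Annexin V Alexa Fluor 680 were imaged on a CQ1 microscope at 37°C and 5% CO2 after compound addition. Their classification by CellPathfinder machine-learning gating ran from Hoechst high-intensity objects versus normal cells, to healthy, pyknosed or fragmented nuclei among normal cells, to mitotic or apoptotic among pyknosed cells. Tubulin, mitochondrial-mass and membrane-permeability phenotypes are per cents of healthy-nucleus cells.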

[1] = 12 h, 1 µM, compound concentration 1 uM, replicate 1
[2] = 12 h, 1 µM, compound concentration 1 uM, replicate 2
[3] = 12 h, 10 µM, compound concentration 10 uM, replicate 1
[4] = 12 h, 10 µM, compound concentration 10 uM, replicate 2
[5] = 24 h, 1 µM, compound concentration 1 uM, replicate 1
[6] = 24 h, 1 µM, compound concentration 1 uM, replicate 2
[7] = 24 h, 10 µM, compound concentration 10 uM, replicate 1
[8] = 24 h, 10 µM, compound concentration 10 uM, replicate 2
[9] = 48 h, 1 µM, compound concentration 1 uM, replicate 1
[10] = 48 h, 1 µM, compound concentration 1 uM, replicate 2
[11] = 48 h, 10 µM, compound concentration 10 uM, replicate 1
[12] = 48 h, 10 µM, compound concentration 10 uM, replicate 2

CSc1nc(NC2CCCC2)c([N+](=O)[O-])c(NC2CCCC2)n1 [GS-39783]
Population Apoptotic (%) [1]: 45%
Population Fragmented Nuclei (%) [1]: 11%
Population Healthy Nuclei (%) [1]: 74%
Population Hoechst High Intensity Objects (%) [1]: 8%
Population Membrane Permeable-Phenotype (%) [1]: 0%
Population Mitochondria Different-Phenotype (%) [1]: 41%
Population Mitotic Cells (%) [1]: 54%
Population Normal (%) [1]: 91%
Population Pyknosed Nuclei (%) [1]: 14%
Population Tubulin-Different-Phenotype (%) [1]: 30%
Total Cell Count [1]: 346
Population Apoptotic (%) [2]: 40%
Population Fragmented Nuclei (%) [2]: 3%
Population Healthy Nuclei (%) [2]: 85%
Population Hoechst High Intensity Objects (%) [2]: 4%
Population Mitochondria Different-Phenotype (%) [2]: 68%
Population Mitotic Cells (%) [2]: 59%
Population Normal (%) [2]: 95%
Population Pyknosed Nuclei (%) [2]: 11%
Population Tubulin-Different-Phenotype (%) [2]: 27%
Total Cell Count [2]: 301
Population Apoptotic (%) [3]: 29%
Population Fragmented Nuclei (%) [3]: 6%
Population Healthy Nuclei (%) [3]: 81%
Population Hoechst High Intensity Objects (%) [3]: 6%
Population Membrane Permeable-Phenotype (%) [3]: 0%
Population Mitochondria Different-Phenotype (%) [3]: 50%
Population Mitotic Cells (%) [3]: 70%
Population Normal (%) [3]: 93%
Population Pyknosed Nuclei (%) [3]: 12%
Population Tubulin-Different-Phenotype (%) [3]: 40%
Total Cell Count [3]: 449
Population Apoptotic (%) [4]: 40%
Population Fragmented Nuclei (%) [4]: 5%
Population Healthy Nuclei (%) [4]: 84%
Population Hoechst High Intensity Objects (%) [4]: 5%
Population Mitochondria Different-Phenotype (%) [4]: 68%
Population Mitotic Cells (%) [4]: 60%
Population Normal (%) [4]: 94%
Population Pyknosed Nuclei (%) [4]: 10%
Population Tubulin-Different-Phenotype (%) [4]: 29%
Total Cell Count [4]: 406
Population Apoptotic (%) [5]: 30%
Population Fragmented Nuclei (%) [5]: 12%
Population Healthy Nuclei (%) [5]: 76%
Population Hoechst High Intensity Objects (%) [5]: 7%
Population Membrane Permeable-Phenotype (%) [5]: 0%
Population Mitochondria Different-Phenotype (%) [5]: 25%
Population Mitotic Cells (%) [5]: 69%
Population Normal (%) [5]: 92%
Population Pyknosed Nuclei (%) [5]: 11%
Population Tubulin-Different-Phenotype (%) [5]: 19%
Total Cell Count [5]: 492
Population Apoptotic (%) [6]: 38%
Population Fragmented Nuclei (%) [6]: 7%
Population Healthy Nuclei (%) [6]: 84%
Population Hoechst High Intensity Objects (%) [6]: 8%
Population Mitochondria Different-Phenotype (%) [6]: 51%
Population Mitotic Cells (%) [6]: 61%
Population Normal (%) [6]: 91%
Population Pyknosed Nuclei (%) [6]: 7%
Total Cell Count [6]: 360
Population Apoptotic (%) [7]: 27%
Population Fragmented Nuclei (%) [7]: 11%
Population Healthy Nuclei (%) [7]: 78%
Population Hoechst High Intensity Objects (%) [7]: 5%
Population Membrane Permeable-Phenotype (%) [7]: 1%
Population Mitochondria Different-Phenotype (%) [7]: 30%
Population Mitotic Cells (%) [7]: 72%
Population Normal (%) [7]: 94%
Population Pyknosed Nuclei (%) [7]: 10%
Population Tubulin-Different-Phenotype (%) [7]: 30%
Total Cell Count [7]: 553
Population Apoptotic (%) [8]: 37%
Population Fragmented Nuclei (%) [8]: 8%
Population Healthy Nuclei (%) [8]: 83%
Population Hoechst High Intensity Objects (%) [8]: 6%
Population Membrane Permeable-Phenotype (%) [8]: 0%
Population Mitochondria Different-Phenotype (%) [8]: 52%
Population Mitotic Cells (%) [8]: 62%
Population Normal (%) [8]: 93%
Population Pyknosed Nuclei (%) [8]: 7%
Population Tubulin-Different-Phenotype (%) [8]: 28%
Total Cell Count [8]: 474
Population Apoptotic (%) [9]: 35%
Population Fragmented Nuclei (%) [9]: 15%
Population Healthy Nuclei (%) [9]: 74%
Population Hoechst High Intensity Objects (%) [9]: 3%
Population Membrane Permeable-Phenotype (%) [9]: 1%
Population Mitochondria Different-Phenotype (%) [9]: 22%
Population Mitotic Cells (%) [9]: 64%
Population Normal (%) [9]: 96%
Population Pyknosed Nuclei (%) [9]: 9%
Population Tubulin-Different-Phenotype (%) [9]: 22%
Total Cell Count [9]: 775
Population Apoptotic (%) [10]: 30%
Population Fragmented Nuclei (%) [10]: 13%
Population Healthy Nuclei (%) [10]: 77%
Population Hoechst High Intensity Objects (%) [10]: 6%
Population Membrane Permeable-Phenotype (%) [10]: 0%
Population Mitochondria Different-Phenotype (%) [10]: 32%
Population Mitotic Cells (%) [10]: 69%
Population Normal (%) [10]: 93%
Population Pyknosed Nuclei (%) [10]: 8%
Population Tubulin-Different-Phenotype (%) [10]: 24%
Total Cell Count [10]: 505
Population Apoptotic (%) [11]: 17%
Population Fragmented Nuclei (%) [11]: 14%
Population Healthy Nuclei (%) [11]: 78%
Population Hoechst High Intensity Objects (%) [11]: 3%
Population Membrane Permeable-Phenotype (%) [11]: 1%
Population Mitochondria Different-Phenotype (%) [11]: 27%
Population Mitotic Cells (%) [11]: 82%
Population Normal (%) [11]: 96%
Population Pyknosed Nuclei (%) [11]: 7%
Population Tubulin-Different-Phenotype (%) [11]: 21%
Total Cell Count [11]: 856
Population Apoptotic (%) [12]: 30%
Population Fragmented Nuclei (%) [12]: 13%
Population Healthy Nuclei (%) [12]: 77%
Population Hoechst High Intensity Objects (%) [12]: 5%
Population Membrane Permeable-Phenotype (%) [12]: 0%
Population Mitochondria Different-Phenotype (%) [12]: 35%
Population Mitotic Cells (%) [12]: 69%
Population Normal (%) [12]: 94%
Population Pyknosed Nuclei (%) [12]: 8%
Total Cell Count [12]: 647

CC(C)(C)c1ccc(CSc2cnn(C(C)(C)C)c(=O)c2Cl)cc1 [PYRIDABEN]
Population Apoptotic (%) [1]: 51%
Population Fragmented Nuclei (%) [1]: 7%
Population Healthy Nuclei (%) [1]: 78%
Population Hoechst High Intensity Objects (%) [1]: 12%
Population Membrane Permeable-Phenotype (%) [1]: 0%
Population Mitochondria Different-Phenotype (%) [1]: 51%
Population Mitotic Cells (%) [1]: 48%
Population Normal (%) [1]: 87%
Population Pyknosed Nuclei (%) [1]: 14%
Population Tubulin-Different-Phenotype (%) [1]: 34%
Total Cell Count [1]: 299
Population Apoptotic (%) [2]: 28%
Population Fragmented Nuclei (%) [2]: 6%
Population Healthy Nuclei (%) [2]: 83%
Population Hoechst High Intensity Objects (%) [2]: 8%
Population Mitochondria Different-Phenotype (%) [2]: 63%
Population Mitotic Cells (%) [2]: 71%
Population Normal (%) [2]: 91%
Population Pyknosed Nuclei (%) [2]: 10%
Population Tubulin-Different-Phenotype (%) [2]: 30%
Total Cell Count [2]: 306
Population Apoptotic (%) [3]: 56%
Population Fragmented Nuclei (%) [3]: 6%
Population Healthy Nuclei (%) [3]: 77%
Population Hoechst High Intensity Objects (%) [3]: 11%
Population Membrane Permeable-Phenotype (%) [3]: 0%
Population Mitochondria Different-Phenotype (%) [3]: 75%
Population Mitotic Cells (%) [3]: 44%
Population Normal (%) [3]: 88%
Population Pyknosed Nuclei (%) [3]: 15%
Population Tubulin-Different-Phenotype (%) [3]: 55%
Total Cell Count [3]: 359
Population Apoptotic (%) [4]: 62%
Population Fragmented Nuclei (%) [4]: 8%
Population Healthy Nuclei (%) [4]: 74%
Population Hoechst High Intensity Objects (%) [4]: 17%
Population Mitochondria Different-Phenotype (%) [4]: 81%
Population Mitotic Cells (%) [4]: 37%
Population Normal (%) [4]: 82%
Population Pyknosed Nuclei (%) [4]: 16%
Population Tubulin-Different-Phenotype (%) [4]: 38%
Total Cell Count [4]: 236
Population Apoptotic (%) [5]: 33%
Population Fragmented Nuclei (%) [5]: 7%
Population Healthy Nuclei (%) [5]: 80%
Population Hoechst High Intensity Objects (%) [5]: 9%
Population Membrane Permeable-Phenotype (%) [5]: 0%
Population Mitochondria Different-Phenotype (%) [5]: 37%
Population Mitotic Cells (%) [5]: 66%
Population Normal (%) [5]: 90%
Population Pyknosed Nuclei (%) [5]: 11%
Population Tubulin-Different-Phenotype (%) [5]: 27%
Total Cell Count [5]: 373
Population Apoptotic (%) [6]: 35%
Population Healthy Nuclei (%) [6]: 83%
Population Hoechst High Intensity Objects (%) [6]: 8%
Population Mitochondria Different-Phenotype (%) [6]: 43%
Population Mitotic Cells (%) [6]: 64%
Population Normal (%) [6]: 91%
Population Pyknosed Nuclei (%) [6]: 8%
Population Tubulin-Different-Phenotype (%) [6]: 22%
Total Cell Count [6]: 370
Population Apoptotic (%) [7]: 44%
Population Fragmented Nuclei (%) [7]: 7%
Population Healthy Nuclei (%) [7]: 79%
Population Hoechst High Intensity Objects (%) [7]: 10%
Population Membrane Permeable-Phenotype (%) [7]: 0%
Population Mitochondria Different-Phenotype (%) [7]: 68%
Population Mitotic Cells (%) [7]: 55%
Population Normal (%) [7]: 89%
Population Pyknosed Nuclei (%) [7]: 12%
Population Tubulin-Different-Phenotype (%) [7]: 52%
Total Cell Count [7]: 386
Population Apoptotic (%) [8]: 46%
Population Fragmented Nuclei (%) [8]: 8%
Population Healthy Nuclei (%) [8]: 70%
Population Hoechst High Intensity Objects (%) [8]: 23%
Population Mitochondria Different-Phenotype (%) [8]: 65%
Population Mitotic Cells (%) [8]: 53%
Population Normal (%) [8]: 76%
Population Pyknosed Nuclei (%) [8]: 21%
Population Tubulin-Different-Phenotype (%) [8]: 25%
Total Cell Count [8]: 252
Population Apoptotic (%) [9]: 19%
Population Fragmented Nuclei (%) [9]: 11%
Population Healthy Nuclei (%) [9]: 80%
Population Hoechst High Intensity Objects (%) [9]: 5%
Population Membrane Permeable-Phenotype (%) [9]: 0%
Population Mitochondria Different-Phenotype (%) [9]: 25%
Population Mitotic Cells (%) [9]: 80%
Population Normal (%) [9]: 94%
Population Pyknosed Nuclei (%) [9]: 7%
Population Tubulin-Different-Phenotype (%) [9]: 14%
Total Cell Count [9]: 585
Population Apoptotic (%) [10]: 30%
Population Fragmented Nuclei (%) [10]: 9%
Population Healthy Nuclei (%) [10]: 84%
Population Hoechst High Intensity Objects (%) [10]: 4%
Population Mitochondria Different-Phenotype (%) [10]: 21%
Population Mitotic Cells (%) [10]: 69%
Population Normal (%) [10]: 95%
Population Pyknosed Nuclei (%) [10]: 6%
Population Tubulin-Different-Phenotype (%) [10]: 13%
Total Cell Count [10]: 522
Population Apoptotic (%) [11]: 48%
Population Fragmented Nuclei (%) [11]: 8%
Population Healthy Nuclei (%) [11]: 79%
Population Hoechst High Intensity Objects (%) [11]: 11%
Population Membrane Permeable-Phenotype (%) [11]: 0%
Population Mitochondria Different-Phenotype (%) [11]: 59%
Population Mitotic Cells (%) [11]: 51%
Population Normal (%) [11]: 88%
Population Pyknosed Nuclei (%) [11]: 12%
Population Tubulin-Different-Phenotype (%) [11]: 43%
Total Cell Count [11]: 424
Population Apoptotic (%) [12]: 64%
Population Fragmented Nuclei (%) [12]: 13%
Population Healthy Nuclei (%) [12]: 71%
Population Hoechst High Intensity Objects (%) [12]: 14%
Population Mitochondria Different-Phenotype (%) [12]: 48%
Population Mitotic Cells (%) [12]: 35%
Population Normal (%) [12]: 85%
Population Pyknosed Nuclei (%) [12]: 14%
Population Tubulin-Different-Phenotype (%) [12]: 28%
Total Cell Count [12]: 290
